Results taken from publication PMC4734807 (International Journal of Nanomedicine, 2016).

How the values were obtained:
[1] = system: various malignant tumors, such as human hepatocellular carcinoma cells (Bel7402) and human cervical carcinoma cells (HeLa); conditions: e.g. Bel7402, HeLa; cited from earlier work
In vitro drug release = format: physicochemical; conditions: raw RBG
HepG2 cells = test: Cell apoptosis, Annexin V-FITC/PI flow cytometry; format: cell-based, human; conditions: 24 hours
Method in brief: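 HepG2 cells grown in high-glucose DMEM with 10% FBS and 1% antibiotics at 37°C, 5% CO2. Seeded at 2×10^5 cells/mL and incubated 24 h. Then exposed 24 h to nanoparticle suspension or drug solution at 1.2, 5 and 20 μg/mL RBG-equivalent, with 5-fluorouracil 20 μg/mL as control. Cells washed in cold PBS and stained with Annexin V-FITC/PI in binding buffer, 15 min at room temperature, then read by flow cytometry.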

[2] = In vivo therapeutic effect in HCa-F solid tumor-bearing mice; conditions: male, mouse, tumor, intravenous, 2 mg/kg
Method in brief: (§1)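 Male mice, 6 weeks, implanted subcutaneously in the right axilla with washed HCa-F ascites cells (2.0–2.3×10^7 cells/mL, 0.01 mL/g). At a longest tumour diameter of about 14–16 mm, mice randomised to six groups of eight. Dosing 2 mg/kg RBG-equivalent (5-fluorouracil 2 mg/kg) by tail vein, daily for 7 days, in 20% PEG400/saline vehicle. Volume V=a²×b/2 measured before and after dosing. Tumours weighed; IR from mean weights versus vehicle control. Tumour RBG measured in saline homogenates.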

HCa-F cells = test: as above; conditions: for IR (tumor growth inhibition rate) / Number of natural deaths / Tumor weight / Volume growth (incremental tumor volume): 2 mg/kg iv once per day for 7 days; for IR (tumor growth inhibition rate): by tumor weight; for Number of natural deaths: eight mice per group; for Tumor weight / Volume growth (incremental tumor volume): n=8
Method in brief: as §1

LD50 = test: LD50; design: species or system mice; conditions: male, Kunming, mouse, in vivo, iv
[3] = In vivo RBG concentrations in plasma and organs, liver-targeting indexes; design: species or system Kunming mice; conditions: for AUC: iv
Method in brief: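 Male Kunming mice, 6 weeks, about 20.9 g, fasted overnight. Single tail-vein dose of 2 mg/kg RBG-equivalent, given as sonicated nanoparticle suspension or as solution, both in 20% PEG400/saline. Ten mice per group sampled at 0.08–24 h: cardiac blood, liver, heart, spleen, lung and kidney. RBG measured by RP-HPLC. AUC0–24 h by trapezoid method. Re is the AUC ratio of formulation to solution; Te is the liver AUC over the non-target organ AUC.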

C[C@]12CC[C@H](O)C[C@H]1CC[C@@H]1[C@@H]2CC[C@]2(C)[C@@H](c3ccc(=O)oc3)C[C@H]3O[C@]132 [RBG, Resibufogenin]
IC50 [1]: 1 to 50 nM
Release in the first 2 days (In vitro drug release): 98.78%

C[C@]12CC[C@H](O)C[C@H]1CC[C@@H]1[C@@H]2CC[C@]2(C)[C@@H](c3ccc(=O)oc3)C[C@H]3O[C@]132 [RS, Resibufogenin]
Cell ratio, apoptotic cells (HepG2 cells; 1.2 μg/mL): 21.8±1.5%
Cell ratio, necrotic cells (HepG2 cells; 1.2 μg/mL): 1.6±0.8%
Cell ratio, survival cells (HepG2 cells; 1.2 μg/mL): 76.6±2.2%
Cell ratio, apoptotic cells (HepG2 cells; 5 μg/mL): 33.6±1.6 %
Cell ratio, necrotic cells (HepG2 cells; 5 μg/mL): 0.6±0.5%
Cell ratio, survival cells (HepG2 cells; 5 μg/mL): 65.8±2.7%
Cell ratio, apoptotic cells (HepG2 cells; 20 μg/mL): 45.4±1.7 %
Cell ratio, necrotic cells (HepG2 cells; 20 μg/mL): 0.4±0.4%
Cell ratio, survival cells (HepG2 cells; 20 μg/mL): 54.2±1.9%
concentration at 7 days [2]: 50 ± 20 ng/g
IR (tumor growth inhibition rate) (HCa-F cells): 31.60%
Number of natural deaths (HCa-F cells): 2
Tumor weight (HCa-F cells): 3.55 ± 0.71 g
Volume growth (incremental tumor volume) (HCa-F cells): 3.16±0.78 cm^3
MRBG in tumor (HCa-F cells; after 7 days of administration, n=6): 0.19 ± 0.08 µg
LD50 (LD50): 18.9 mg/kg
Te (targeting efficiency), liver versus heart ([3]; AUC liver / AUC heart): 0.6
Te (targeting efficiency), liver versus kidney ([3]; AUC liver / AUC kidney): 0.8
Te (targeting efficiency), liver versus lung ([3]; AUC liver / AUC lung): 0.8
Te (targeting efficiency), liver versus spleen ([3]; AUC liver / AUC spleen): 1.0
Te (targeting efficiency), overall statement ([3]; liver versus plasma and other organs): < 1
AUC ([3]; male, Kunming, mouse, heart, 2 mg/kg): 3700 ± 900 ng·h/mL
AUC ([3]; male, Kunming, mouse, kidney, 2 mg/kg): 2700 ± 1000 ng·h/mL
AUC ([3]; male, Kunming, mouse, liver, 2 mg/kg): 2100 ± 900 ng·h/mL
Kp ([3]; male, Kunming, mouse, liver/plasma, intravenous, 2 mg/kg): 0.1
AUC ([3]; male, Kunming, mouse, lung, 2 mg/kg): 2500 ± 800 ng·h/mL
AUC ([3]; male, Kunming, mouse, plasma, 2 mg/kg): 18600 ± 2100 ng·h/mL
AUC ([3]; male, Kunming, mouse, spleen, 2 mg/kg): 2200 ± 600 ng·h/mL
Retention (slow release) time of RBG in liver ([3]; mice, iv 2 mg/kg RBG): 1 h

O=c1[nH]cc(F)c(=O)[nH]1 [FS, 5-fluorouracil]
Cell ratio, apoptotic cells (HepG2 cells; 20 μg/mL): 14.2±1.2%
Cell ratio, necrotic cells (HepG2 cells; 20 μg/mL): 22.3±1.6%
Cell ratio, survival cells (HepG2 cells; 20 μg/mL): 63.5±2.0%
IR (tumor growth inhibition rate) (HCa-F cells): 37.19%
Number of natural deaths (HCa-F cells): 1
Tumor weight (HCa-F cells): 3.26 ± 0.74 g
Volume growth (incremental tumor volume) (HCa-F cells): 3.05±0.72 ^* cm^3
